One may read the EC50 as the midpoint of the concentration-response curve. A higher EC50 goes with a less potent agent. Usually IC50 stands for the concentration that inhibits the measured activity by half.

We go through six compounds from publication PMC3921099 (Neurochemical research, 2013).

One experiment addresses α1β3δ receptors (Rattus norvegicus, UniProt P62813+P63079). Briefly: Two electrode voltage clamp in Xenopus oocytes, modulation of GABA current. Format: cell-based. The conditions noted are these: for stimulation of GABA EC3: 10 μM concentration. In outline:
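α1β3δ receptors from rat cRNAs injected at 3:1:5 into Xenopus oocytes, expressed ≥24 h. Two-electrode clamp at −60 mV, room temperature. GABA concentration–response curves (including 1 μM and 1 mM GABA) recorded with and without 10 μM test compound, currents normalised to maximum evoked current. Hill fits. Curves with and without modulator compared by paired Student's t test, P<0.05, n = 4.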
In general terms: Two-electrode voltage clamp holds a large cell at a set potential and records current.

The subject of a further experiment is αβδ receptors. Briefly: Two electrode voltage clamp, DS2 test for incorporation of the delta subunit. To be noted: 10 μM DS2 (experiments not shown). Format: cell-based, rat. In short, it runs like this: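 Expression of δ checked in every oocyte injected with α, β and δ cRNAs: GABA-induced current tested with addition of 10 μM DS2, under two-electrode voltage clamp at −60 mV, room temperature, in Xenopus Ringer.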

The target of experiment [1] is T1, α1β3γ2 receptors (Rattus norvegicus, UniProt P62813+P63079). Briefly: Two electrode voltage clamp in Xenopus oocytes, modulation of GABA EC3 current. In kind it is cell-based. The conditions noted are these: GABA alone.
Experiment [2] concerns the target T2, α1β3 receptors (Rattus norvegicus, UniProt P62813+P63079). Briefly: Two electrode voltage clamp in Xenopus oocytes, modulation of GABA EC3 current. Format: cell-based. In outline:
(§1)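 Rat α and β3 cRNAs (capped, polyadenylated) injected at 1:1 into Xenopus oocytes, 2.5–4 ng per oocyte, at least 24 h at 18 °C, then defolliculated. Two-electrode voltage clamp at −60 mV, room temperature, in Xenopus Ringer (pH 7.4). GABA titrated to 3–7 % of each oocyte's maximum (EC3). Test compound (0.1 % DMSO final) pre-applied 30 s, then co-applied with GABA until peak. Washout up to 15 min between applications. Responses are % of the GABA control. Mean ± SEM from ≥3 oocytes, ≥2 batches.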

For experiment [3], the target named is T3, α6β3γ2 receptors (Rattus norvegicus, UniProt P30191+P63079). To be noted: 10 μM concentration; cited from earlier work.
A further experiment concerns the target α4β3δ receptors (Rattus norvegicus, UniProt P28471+P63079). Briefly: Two electrode voltage clamp in Xenopus oocytes, modulation of GABA EC3 current. In kind it is cell-based. In short, it runs like this:
(§2)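 Oocytes injected with rat α, β and δ cRNAs (3:1:5, 2.5–4 ng total) and held ≥24 h at 18 °C before collagenase defolliculation. Voltage clamped at −60 mV, room temperature, perfused 6 ml/min with Ringer (pH 7.4). GABA EC3 (3–7 % of individual maximum) co-applied with test compound after 30 s pre-application, 0.1 % DMSO final. Concentration–response fit with Hill equation, bottom fixed at 100 %. Mean ± SEM, ≥3 oocytes, ≥2 batches.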

Experiment [4] concerns the target T1, α1β3γ2 receptors. The conditions noted are these: 10 μM concentration; cited from earlier work.
Experiment [5] deals with T4, α4β3γ2 receptors (Rattus norvegicus, UniProt P28471+P63079). The conditions noted are these: cited from earlier work.
The next experiment addresses α6β3δ receptors (Rattus norvegicus, UniProt P30191+P63079). Briefly: Two electrode voltage clamp in Xenopus oocytes, modulation of GABA EC3 current. Format: cell-based. The conditions noted are these: 10 μM concentration. In outline: as §2
The next experiment has as its target α1β2δ receptors (Rattus norvegicus, UniProt P62813+P63138). The experiment is described as above. In kind it is cell-based. In short, it runs like this:
as §2

The target of another experiment is α2β3 receptors (Rattus norvegicus, UniProt P23576+P63079). Briefly: Two electrode voltage clamp in Xenopus oocytes, modulation of GABA EC3 current. The conditions noted are these: 10 μM concentration. In kind it is cell-based. In short, it runs like this:
as §1

A further experiment addresses α3β3 receptors (Rattus norvegicus, UniProt P20236+P63079). Described as above. Format: cell-based. The conditions noted are these: 10 μM concentration. In short, it runs like this: as §1
For another experiment, the target named is α1S204Cβ3Q64C receptors (Rattus norvegicus, UniProt P62813+P63079, Q89C/S231C). Briefly: Two electrode voltage clamp, steric hindrance. In kind it is cell-based. In outline:
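Oocytes expressing rat α1S204C with β3Q64C (1:1 cRNA) were defolliculated, then immersed 3 min in freshly made 2 mM MTSEA-biotin in Ringer containing GABA EC3, washed 5 min and recorded the same day. Two-electrode clamp at −60 mV with GABA EC3 plus test compound, compared with untreated oocytes. Mean ± SEM, n = 3–4.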

In experiment [6] the target is T2, α1β3 receptors. To be noted: 10 μM concentration; cited from earlier work.
The target in another experiment is α5β3 receptors (Rattus norvegicus, UniProt P19969+P63079). Briefly: Two electrode voltage clamp in Xenopus oocytes, modulation of GABA EC3 current. Format: cell-based. To be noted: 10 μM. In short, it runs like this:
as §1

In experiment [7] the target is T3, α6β3γ2 receptors. Briefly: Two electrode voltage clamp in Xenopus oocytes, modulation of GABA EC3 current. In kind it is cell-based. The conditions noted are these: 10 μM concentration. In outline: (§3)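 Rat αxβ3γ2 cRNAs injected into Xenopus oocytes at a 1:1:5 ratio, 2.5–4 ng total, incubated at least 36 h at 18 °C before defolliculation. Two-electrode clamp at −60 mV, room temperature, Ringer pH 7.4. GABA at EC3 (3–7 % of the cell's maximum current). Test compound (0.1 % DMSO) pre-applied 30 s, then co-applied with GABA to peak. Effects are % of GABA EC3 current. Mean ± SEM, ≥3 oocytes from ≥2 batches.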

Experiment [8] addresses T4, α4β3γ2 receptors. The experiment is described as above. In kind it is cell-based. The conditions noted are these: 10 μM concentration. In short, it runs like this:
as §3

The next experiment addresses α1β3Q64Cδ receptors (Rattus norvegicus, UniProt P62813+P63079, Q89C). Briefly: Two electrode voltage clamp, steric hindrance. To be noted: 10 μM. In kind it is cell-based. In short, it runs like this: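 α1, β3Q64C and δ cRNAs injected at 3:1:5. Defolliculated oocytes were exposed 3 min to freshly prepared 2 mM MTSEA-biotin in Ringer with GABA EC3, rinsed 5 min and used the same day. Untreated oocytes served as comparison. GABA EC3 response to 10 μM test compound measured by two-electrode clamp at −60 mV. Treated and untreated groups compared by unpaired Student's t test, P<0.05.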

The target of experiment [9] is benzodiazepine binding site of α1β3γ2 receptors. To be noted: read-out: IC50 of [3H]Ro15-1788 binding; cited from earlier work.
The subject of experiment [10] is α1S204Cβ3δ receptors. Briefly: Two electrode voltage clamp, steric hindrance. Format: cell-based, rat. To be noted: 10 μM, MTSEA-biotin treated.
The target in experiment [11] is α1S204Cβ3δ receptors (Rattus norvegicus, UniProt P62813+P63079, S231C). Briefly: Two electrode voltage clamp, steric hindrance. The conditions noted are these: 10 μM, without MTSEA-biotin. Format: cell-based.
Another experiment has as its target α1β1δ receptors (Rattus norvegicus, UniProt P15431+P62813). Briefly: Two electrode voltage clamp in Xenopus oocytes, modulation of GABA EC3 current. In kind it is cell-based. In outline:
as §2

Where [12] appears, read: α1β3δ receptors, LAU 157 up to 30 μM (experiments not shown).

Where only a bound is given, the exact number is not on record here.

T2 sequence (P62813 28-455): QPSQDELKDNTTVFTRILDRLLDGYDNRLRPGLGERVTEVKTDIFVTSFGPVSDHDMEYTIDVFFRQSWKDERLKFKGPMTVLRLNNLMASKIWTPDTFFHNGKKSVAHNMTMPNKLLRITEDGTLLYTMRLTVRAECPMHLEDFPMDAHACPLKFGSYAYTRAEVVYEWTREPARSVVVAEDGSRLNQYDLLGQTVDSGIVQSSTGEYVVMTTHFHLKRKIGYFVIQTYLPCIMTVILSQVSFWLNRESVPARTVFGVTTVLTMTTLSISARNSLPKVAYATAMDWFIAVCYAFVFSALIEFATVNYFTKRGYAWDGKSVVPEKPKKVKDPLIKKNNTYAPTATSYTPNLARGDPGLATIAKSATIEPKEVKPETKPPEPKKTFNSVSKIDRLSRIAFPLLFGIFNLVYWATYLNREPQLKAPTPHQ
T2 sequence (P63079 26-473): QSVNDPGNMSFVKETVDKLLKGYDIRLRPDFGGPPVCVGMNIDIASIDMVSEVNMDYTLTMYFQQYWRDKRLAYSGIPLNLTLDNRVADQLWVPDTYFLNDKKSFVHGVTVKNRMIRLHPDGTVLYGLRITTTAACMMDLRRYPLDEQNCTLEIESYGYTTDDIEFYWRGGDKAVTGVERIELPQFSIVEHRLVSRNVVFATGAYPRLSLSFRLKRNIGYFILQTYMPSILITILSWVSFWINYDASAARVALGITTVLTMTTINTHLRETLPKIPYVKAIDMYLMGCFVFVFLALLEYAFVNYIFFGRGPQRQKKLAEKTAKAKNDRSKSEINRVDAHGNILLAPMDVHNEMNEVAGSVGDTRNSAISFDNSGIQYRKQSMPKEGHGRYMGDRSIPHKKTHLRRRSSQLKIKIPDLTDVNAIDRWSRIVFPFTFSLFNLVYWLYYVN
Chain of α1β2δ receptors (P62813 28-455): as the sequence (P62813 28-455) above
Chain of α1β2δ receptors (P63138 25-474 limits assumed): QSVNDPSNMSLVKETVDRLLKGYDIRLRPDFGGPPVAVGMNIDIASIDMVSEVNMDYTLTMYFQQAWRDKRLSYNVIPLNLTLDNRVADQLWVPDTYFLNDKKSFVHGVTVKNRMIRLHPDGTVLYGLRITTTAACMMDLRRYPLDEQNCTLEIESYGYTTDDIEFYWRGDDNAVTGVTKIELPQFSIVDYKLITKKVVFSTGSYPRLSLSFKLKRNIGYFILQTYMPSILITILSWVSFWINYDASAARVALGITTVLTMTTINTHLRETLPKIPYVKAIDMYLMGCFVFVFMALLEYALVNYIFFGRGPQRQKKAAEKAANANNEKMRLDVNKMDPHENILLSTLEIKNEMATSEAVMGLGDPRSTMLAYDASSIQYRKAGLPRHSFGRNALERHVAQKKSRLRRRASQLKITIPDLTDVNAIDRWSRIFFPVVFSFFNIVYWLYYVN
Chain of α1β2δ receptors (P18506 17-449 partner limits assumed): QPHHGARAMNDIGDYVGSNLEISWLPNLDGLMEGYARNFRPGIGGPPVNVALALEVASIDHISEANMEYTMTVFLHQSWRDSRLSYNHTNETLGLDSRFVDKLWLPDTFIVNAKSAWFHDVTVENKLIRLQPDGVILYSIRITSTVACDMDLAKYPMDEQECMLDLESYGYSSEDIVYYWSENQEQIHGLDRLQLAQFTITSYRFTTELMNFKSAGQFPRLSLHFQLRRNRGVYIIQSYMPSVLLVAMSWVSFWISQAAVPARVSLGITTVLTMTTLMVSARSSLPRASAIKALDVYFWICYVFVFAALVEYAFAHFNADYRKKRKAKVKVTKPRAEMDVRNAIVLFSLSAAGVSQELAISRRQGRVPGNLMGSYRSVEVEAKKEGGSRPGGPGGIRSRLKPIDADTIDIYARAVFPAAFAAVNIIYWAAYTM
Chain of α1β3δ receptors (P62813 28-455): as the sequence (P62813 28-455) above
Chain of α1β3δ receptors (P63079 26-473): as the sequence (P63079 26-473) above
Chain of α1β3δ receptors (P18506 17-449 partner limits assumed): as the sequence (P18506 17-449 partner limits assumed) above
Chain of α1S204Cβ3Q64C receptors (P62813 28-455 S231C): as the sequence (P62813 28-455) above, with S204C counted along it
Chain of α1S204Cβ3Q64C receptors (P63079 26-473 Q89C): as the sequence (P63079 26-473) above, with Q64C counted along it

Consider `O=C(Nc1c(-c2cccs2)nc2ccccn12)c1ccc(Cl)cc1` [DS2, 4-Chloro-N-[2-(2-thienyl)imidazo[1,-2-a]pyridin-3-yl]benzamide, reference compound], for which the “stimulation to % of GABA EC3” value on α1β3δ receptors (α1β3δ receptors, 1 μM DS2 (experiments not shown)) is recorded as 400 % of GABA EC3. Also, the “enhancement of GABA-induced currents” value in the experiment with αβδ receptors is reported as “dramatically enhanced”.

`NCCCC(=O)O` [GABA, gamma-aminobutyric acid, reference compound]: the “maximal GABA-induced effect (current)” value at α1β3δ receptors (α1β3δ receptors, GABA alone) is on record as “about 1 μA”. In addition, the “GABA-induced current (maximal)” value stood at 16 μA on α1β3γ2 receptors [1] and 8 μA at α1β3 receptors [2] (GABA alone).

Take `COc1ccc(-n2nc3c4cc(Cl)ccc4[nH]cc-3c2=O)cc1` [PZ-II-028, 8-chloro-2-(4-methoxyphenyl)-2H-pyrazolo[4,3-c]quinolin-3(5H)-one, reference compound]: the “stimulation of GABA-induced current” value on α6β3γ2 receptors [3] was 1871 ± 28%. Further, the “stimulation of GABA EC3” value at α1β3δ receptors (α1β3δ receptors) is reported as 1186 ± 89%; on α6β3δ receptors, 1152 ± 106%. Moreover, the “modulation of GABA-induced currents” value on α4β3δ receptors (α4β3δ receptors, concentration not given) was 425 ± 26%; on α4β3γ2 receptors [5], 226 ± 14%. The “stimulation of GABA-induced currents” value on α1β3γ2 receptors [4] is reported as 939 ± 64.

Take `CCCCNc1c(C(=O)OCC)c(C)nc2c1cnn2CC` [tracazolate, 4-(butylamino)-1-ethyl-6-methyl-1H-pyrazolo[3,4-b]pyridine-5-carboxylate, reference compound]: the “stimulation to % of GABA EC3” value at α1β3δ receptors (α1β3δ receptors, 3 μM tracazolate (experiments not shown)) was 900 % of GABA EC3.

As for `O=c1c2c[nH]c3ccc(Cl)cc3c-2nn1-c1ccc([N+](=O)[O-])cc1` [LAU 157, 8-chloro-2-(4-nitrophenyl)-2H-pyrazolo[4,3-c]quinolin-3(5H)-one], the “modulation of GABA EC3” value on α1β3δ receptors (α1β3δ receptors), at α1β3 receptors [2] and on α1β2δ receptors (α1β2δ receptors) was “did not significantly modulate” throughout. On α1β3δ receptors (setting [12]), the “inhibition of the effects of 1 μM DS2” value is recorded as “did not inhibit”. For the same compound, at α1β3δ receptors (setting [12]), the “inhibition of the effects of 3 μM tracazolate” value is “did not inhibit”. The “inhibition of the effect of 1 μM LAU 177” value against α1β3δ receptors (α1β3δ receptors, increasing concentrations of LAU 157) was “complete inhibition”; against α1β3 receptors [2] (increasing concentrations of LAU 157) it was “complete inhibition”; against α1β2δ receptors (α1β2δ receptors, increasing concentrations of LAU 157), “complete inhibition”.

Regarding `COc1ccc2[nH]cc3c(=O)n(-c4ccc(C#N)cc4)nc-3c2c1` [LAU 177, 4-(8-methoxy-3-oxo-3,5-dihydro-2H-pyrazolo[4,3-c]quinolin-2-yl)benzonitrile], the “stimulation of GABA EC3” value is listed as 981 ± 20 % of GABA EC3 at α2β3 receptors; 3285 ± 257% on α1β3δ receptors (α1β3δ receptors); 1365 ± 117% on α4β3δ receptors (α4β3δ receptors (printed δ4β3δ), 10 μM concentration); 913 ± 178 % of GABA EC3 on α3β3 receptors; 1622 ± 87% on α6β3γ2 receptors [7]; 981 ± 52% on α4β3γ2 receptors [8]. In addition, the “stimulation of GABA EC3” value stood at 6941 ± 1268% at α1β3Q64Cδ receptors (without MTSEA-biotin); 2843 ± 396% at α1β2δ receptors (α1β2δ receptors, 10 μM concentration); 5278 ± 1008% at α1S204Cβ3δ receptors [11]; 1639 ± 244% on α6β3δ receptors. Further, the EC50 on α1β3δ receptors is 1000 nM; at α1β2δ receptors, more than 10700 nM. In addition, the “enhancement of the conductance induced by maximal GABA concentrations” value on α1β3δ receptors (α1β3δ receptors, 10 μM LAU 177) was “about 12 times”. Also, the “change of GABA EC50 by the modulator” value on α1β3δ receptors (α1β3δ receptors, 10 μM LAU 177, paired Student's t test p>0.05) was “no significant change”. The “GABA-induced current in the presence of LAU 177” value at α1β3δ receptors (α1β3δ receptors, 1 mM GABA, 10 μM LAU 177) came out at 13 μA. Besides, at α1S204Cβ3Q64C receptors (MTSEA-biotin treated), the “current enhancement in the presence of MTSEA-biotin” value is given as “drastically reduced”. Further, on α1S204Cβ3Q64C receptors (without MTSEA-biotin), the “enhancement of GABA-induced currents compared with α1β3 receptors” value was “to a similar extent with a comparable potency”. Further, on α1β3 receptors [6], the “stimulation to % of GABA EC3” value is given as 1063 ± 128 % of GABA EC3. Besides, the “enhancement of the GABA-induced current” value at α5β3 receptors was “about 528 ± 103 % GABA”. On α1β3 receptors [2] (concentration dependent, maximum), the “enhancement of GABA-induced currents, up to % of GABA EC3” value was 1152 ± 145 % of GABA EC3. In addition, the results for the “stimulation of GABA EC3 after incubation with MTSEA biotin” value on α1β3Q64Cδ receptors (MTSEA-biotin treated) and in the experiment on α1S204Cβ3δ receptors [10] were 1754 ± 568% and 1884 ± 311%, respectively. Besides, the IC50 in experiment [9] was 0.75 ± 0.81 nM. Moreover, the “efficacy compared to α1β2,3δ receptors” value on α1β1δ receptors is given as “drastically reduced”.
